Data as given in ChEMBL document CHEMBL5154683, “A 5-FU Precursor Designed to Evade Anabolic and Catabolic Drug Pathways and Activated by Pd Chemistry In Vitro and In Vivo” (J Med Chem, 2022).
Active and inactive are the calls of the source. No cut-off for these calls is given here.

What was measured:
[1] = Tmax in male Wistar Han rat at 10 mg/kg, po administered as single dose measured upto 24 hrs; assay type: ADME, organism-based; conditions: in vivo
Method in brief: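 Male jugular-vein-cannulated Wistar Han rats, 263–319 g, single dose. IV: 1 mg/kg as 2 mL/kg of 0.5 mg/mL in 5% DMSO/95% HPCD (20% w/v), not fasted. PO: 10 mg/kg as 5 mL/kg of 2 mg/mL suspension in 5% DMSO/95% tween 80/HPCD vehicle, fasted overnight. Serial cannula blood sampling 0.083/0.25–24 h (n = 3/route); parent quantified by QToF against calibration curve.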

BXPC-3 = test: Antiproliferative activity against human BxPC-3 cells assessed as increase in cytotoxicity at 1 uM incubated for 5 days in presence of Pd-resin by PrestoBlue dye based assay; assay type: functional, cell-based; conditions: time 5.0 day
Method in brief: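 BxPC-3 (RPMI, 10% FBS, 2 mM glutamine) at 2500 cells/well, 48 h attachment, then fresh medium with 1 μM drug/prodrug ± 1 mg/mL Pd resins, 0.1% v/v DMSO, 5 d at 37 °C. Viability by PrestoBlue (10% v/v, 1 h, ex 540/em 590 nm), normalized to DMSO-treated cells; n = 3.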

[2] = Metabolic stability in rat hepatocytes assessed as intrinsic clearance at 3 uM measured per 10^6 cells by LC-MS/MS analysis; assay type: ADME, cell-based, Hepatocyte; conditions: read-out: CLH
Method in brief: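 Suspended hepatocytes (0.5 × 10⁶ cells/mL) in Williams E medium with 2 mM L-glutamine and 25 mM HEPES at 37 °C, compound added with 0.25% v/v DMSO after preincubation; aliquots quenched into methanol with internal standard at time points, centrifuged, supernatant analyzed by LC-MS/MS; two control compounds included.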

[3] = Apparent permeability across basolateral to apical side in human Caco-2 cells at 10 uM measured after 120 mins by LC-MS/MS analysis; assay type: ADME, cell-based
Method in brief: (§1)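 Caco-2 cells (P40-60) seeded at 1 × 10⁵ cells/cm² on Transwells, used on day 20; rinsed and equilibrated 40 min in HBSS pH 7.4. Compound at 10 μM in HBSS, 1% v/v DMSO, added apically (A–B) or basolaterally (B–A); 120 min at 37 °C, 5% CO₂. Lucifer yellow monitored monolayer integrity; LC-MS/MS with eight-point calibration; recovery from C₀ and both compartments.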

[4] = Efflux ratio of apparent permeability across basolateral to apical side over apical to basolateral side in human Caco2 cells at 10 uM measured after 120 mins by LC-MS/MS analysis; assay type: ADME, cell-based; conditions: Caco-2; method in brief: as §1
[5] = Plasma protein binding in rat assessed as compound recovery at 5 uM; assay type: ADME, cell-free; conditions: read-out: Drug recovery
Method in brief: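 Binding of compound at 5 μM measured in rat and human plasma, with compound recovery determined; n = 3.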

[6] = AUC (0 to t) in male Wistar Han rat at 1000 mg/kg, po administered as single dose measured upto 24 hrs; assay type: ADME, organism-based; design: dose 1000 mg/kg, time < 24 hrs, route po; conditions: in vivo
Method in brief: (§2)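 Single oral dose 1000 mg/kg in male and female rats, dosing volume 10 mL/kg (n = 6); animals observed 14 days with clinical checks, functional/neurobehavioral tests and body weight, necropsy on d15; exposure parameters from the toxicokinetic arm of this study.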

[7] = AUC (0 to t) in female Wistar Han rat at 1000 mg/kg, po administered as single dose measured upto 24 hrs; assay type: ADME, organism-based; design: dose 1000 mg/kg, time < 24 hrs, route po; conditions: in vivo; method in brief: as §2
[8] = Toxicity in female Wistar Han rat assessed as change in body weight at 1000 mg/kg, po administered as single dose measured over 14 days; assay type: organism-based; conditions: in vivo, 336 h, time > 14 day
Method in brief: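 Single oral dose of 1000 mg/kg at 10 mL/kg to male and female rats (n = 6), then 14 d observation. Morbidity and mortality checked twice daily. Clinical signs recorded predose, twice on dosing day, then daily. FOB on d1, d7 or d14. Body weight on d1, 2, 5, 8, 11 and 14. Gross necropsy on d15.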

[9] = Toxicity in female Wistar Han rat assessed as abnormal morphological changes in organs at 1000 mg/kg, po administered as single dose measured after 15 days; assay type: organism-based; conditions: in vivo, 360 h, time 15 day
Method in brief: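 Single oral dose of 1000 mg/kg in 10 mL/kg to male and female rats (n = 6), then 14 days of observation. Mortality and morbidity checked twice daily, with clinical observations and functional/neurobehavioral tests. Body weight recorded d1, d2, d5, d8, d11 and d14. Gross necropsy on d15.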

SMILES: C#CCOc1ncc(F)c(OCC#C)n1
- Tmax [1]: 15 min
- Activity (BXPC-3): Active
- hepatocyte CLint at 3 µM [2]: 3.31 µL/min/1e6 cells
- Papp B→A at 2 h, 10 µM [3]: 38.8 ×10⁻⁶ cm/s
- efflux ratio at 2 h, 10 µM [4]: 1.38
- recovery at 5 µM [5]: 94.8%
- AUC(0-t) at 24 h [6]: 1590 µg·h/mL
- AUC(0-t) at 24 h [7]: 1210 µg·h/mL
- Activity [8]: Non-Toxic
- Activity [9]: Non-Toxic
